Assay outcomes: PubChem, several laboratories
In the library only some 4.1% were active in any assay of this set; here they are far more common.
KCNK3 block = human KCNK3 channel inhibitors, primary screen, CHO cells, FluxOR thallium flux, B-score; Potassium channel subfamily K member 3 (Homo sapiens), O14649; FluxOR fluorescence; active compounds read low; B-score at 10 µM; actives 0.84% (n = 340,000); AID 602410, 2012;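 active = B-score under library mean minus 4 SD, starting fluorescence ratio at most library mean plus 5 SD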;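 also: more negative B-score means stronger inhibition of thallium flux through KCNK3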
KCNQ1 act = potentiators or activators of KCNQ1 channel, primary screen, cell-based, thallium flux, high-throughput; CHO-K1 KCNQ1, thallium flux FluxOR fluorescence; active compounds read high; Potassium voltage-gated channel subfamily KQT member 1 (Homo sapiens), P51787; AID 2648, 2010; B-score at 10 µM; actives 0.35% (n = 310,000);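 active = fluorescence ratio B-score, a plate-corrected score, at least three library SD, with initial intensity B-score within 5 SD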
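assay system = CHO-K1 cells stably expressing KCNQ1 | medium = assay buffer, equal DMSO in all wells | timing = 37 °C overnight plating, 90-min dark dye load, 20-min compound pretreatment | measured by = kinetic FluxOR thallium fluorescence, 10-s 1-Hz baseline, 110-s post-stimulus read | measure = fluorescence change relative to baseline, converted to B score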
KCNQ1 block = inhibitors of human KCNQ1 channel, primary screen, cell-based, thallium flux, high-throughput; actives 1.3% (n = 310,000); Potassium voltage-gated channel subfamily KQT member 1 (Homo sapiens), P51787; AID 2642, 2010; B-score at 10 µM; CHO-K1 KCNQ1, FluxOR thallium flux fluorescence; active compounds read high;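 active = compounds whose thallium flux B-score, printed positive for inhibition, exceeds three library SD while starting fluorescence stays within three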;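 also: channel opened by potassium depolarization with thallium stimulus after 20 min compound exposure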
KCNK9 block = KCNK9 potassium channel inhibitors, primary screen, HEK293 cells, thallium flux; Potassium channel subfamily K member 9 (Homo sapiens), Q9NPC2; FluxOR thallium flux fluorescence; active compounds read low; B-score at 10 µM; actives 1.2% (n = 310,000); AID 488922, 2010;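 active = ratio B-score over 3 SD below the library mean, with starting fluorescence within 5 SD of its mean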;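 also: negative B-score means less thallium flux so channel inhibition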
KCC2 mod = KCC2 cotransporter modulators, thallium flux, primary screen, cell-based, HEK293 KCC2, FluoZin-2 fluorescence, MLSMR | Solute carrier family 12 member 5 (Homo sapiens), Q9H2X9 | KCC2 cells, thallium flux FluoZin-2 fluorescence | B-score of Tl+ flux slope (higher = more flux/activation; lower = inhibition) at 10 µM | actives 2.2% (n = 190,000);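 active = thallium flux slope and its plate-corrected score both differing from the plate sample mean at a set confidence after two filtering rounds, in either direction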;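 also: slope of fluorescence scaled to starting intensity during 10 to 20 s after thallium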
Target sequence (Q9H2X9 whole entry, looked up): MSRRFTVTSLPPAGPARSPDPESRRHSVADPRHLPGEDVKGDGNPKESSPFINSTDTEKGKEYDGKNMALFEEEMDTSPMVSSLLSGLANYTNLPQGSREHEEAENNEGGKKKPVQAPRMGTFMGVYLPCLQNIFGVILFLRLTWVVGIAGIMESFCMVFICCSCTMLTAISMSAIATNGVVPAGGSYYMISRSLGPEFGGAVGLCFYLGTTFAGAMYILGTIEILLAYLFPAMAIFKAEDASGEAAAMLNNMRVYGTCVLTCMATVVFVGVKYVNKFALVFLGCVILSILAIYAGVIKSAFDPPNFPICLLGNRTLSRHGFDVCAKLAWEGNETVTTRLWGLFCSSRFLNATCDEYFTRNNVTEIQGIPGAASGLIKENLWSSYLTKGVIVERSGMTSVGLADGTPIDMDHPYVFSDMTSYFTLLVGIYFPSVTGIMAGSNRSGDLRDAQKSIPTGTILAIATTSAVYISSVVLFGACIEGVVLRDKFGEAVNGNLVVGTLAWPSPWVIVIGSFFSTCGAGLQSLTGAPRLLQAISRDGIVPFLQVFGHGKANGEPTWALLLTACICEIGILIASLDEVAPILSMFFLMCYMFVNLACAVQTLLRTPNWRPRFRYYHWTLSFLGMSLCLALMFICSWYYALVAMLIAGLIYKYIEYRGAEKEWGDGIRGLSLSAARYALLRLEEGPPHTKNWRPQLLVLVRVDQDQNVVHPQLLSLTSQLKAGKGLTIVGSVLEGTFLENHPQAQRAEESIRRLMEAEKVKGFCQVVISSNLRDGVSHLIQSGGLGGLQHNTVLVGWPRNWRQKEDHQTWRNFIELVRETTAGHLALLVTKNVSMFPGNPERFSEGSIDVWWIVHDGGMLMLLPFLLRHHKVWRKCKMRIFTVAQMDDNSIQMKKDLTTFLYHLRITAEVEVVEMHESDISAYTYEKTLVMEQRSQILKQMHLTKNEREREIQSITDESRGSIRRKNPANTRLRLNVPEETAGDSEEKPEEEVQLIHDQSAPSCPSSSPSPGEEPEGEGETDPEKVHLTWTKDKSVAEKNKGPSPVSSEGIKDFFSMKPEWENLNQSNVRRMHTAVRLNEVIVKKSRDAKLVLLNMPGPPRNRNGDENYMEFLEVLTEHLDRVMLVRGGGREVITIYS
hERG protect = hERG rescue from dofetilide block, primary screen, cell-based, CHO-hERG, FluxOR thallium flux, dofetilide IC70 | activation (rescue from dofetilide block), less the hit threshold, % at 10 µM | actives 0.51% (n = 310,000) | Voltage-gated inwardly rectifying potassium channel KCNH2 (Homo sapiens), Q12809 | dofetilide IC70 present | AID 1511, 2009;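 active = activation above the mean of controls blocked by dofetilide plus 5 SD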;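 also: thallium influx through hERG after potassium depolarization seen as dye fluorescence rise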
KCNK9 block conf = KCNK9 potassium channel inhibitors, confirmation, HEK293 cells, thallium flux, duplicate; shares compounds with KCNK9 block; FluxOR thallium flux fluorescence; inhibition, % at 10 µM; actives 43% (n = 4,900); AID 492992, 2010;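 active = thallium signal inhibited by more than 5 SD of the compound-free buffer control wells, on both duplicate plates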;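 also: 0% = assay buffer control wells without compound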
Kir21 sel = mouse Kir2.1 channel inhibition, confirmation, selectivity assay for KCNK9 modulator project, cell-based, HEK293, thallium flux. shares compounds with KCNK9 block. Kir2.1 cells, FluxOR thallium flux fluorescence. inhibition, % at 10 µM. actives 4% (n = 4,900). AID 492993, 2010;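 active = thallium signal drop more than 5 SD beyond the mean of the no-compound control wells, seen in both duplicate plates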;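 also: signal is fluorescence rise after thallium addition divided by baseline fluorescence; plate controls were assay buffer only for no effect and full block by chlorpromazine control for full effect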
KCNK9 uninduced = thallium flux in non-induced HEK293 cells, confirmation, counter-screen for KCNK9 inhibitor project, cell-based, second counter screen, non-induced KCNK9-HEK293 | shares compounds with KCNK9 block | FluxOR thallium flux | inhibition, % at 10 µM | actives 40% (n = 4,900) | AID 492997, 2010;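 active = thallium signal drop beyond 5 SD of the untreated control mean, on both duplicate plates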;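 also: plate controls were buffer only IC0 wells for no effect and SID17386958 at its maximal inhibitory level for full effect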
* marks the source's active call; other numbers are inactive results; i = inactive; x = not tested or not shown.

SMILES | KCNK3 block | KCNQ1 act | KCNQ1 block | KCNK9 block | KCC2 mod | hERG protect | KCNK9 block conf | Kir21 sel | KCNK9 uninduced
Cc1ccccc1C(=O)NC1CCN(Cc2ccccc2)CC1 | i | i | i | i | 0.79 | -9.7 | x | x | x
CCOCc1[nH]c(=S)[nH]c(=O)c1Cc1ccc(OCC)cc1 | i | i | i | i | 0.344 | -1.8 | x | x | x
CC(C)Oc1ccc(Cn2c(=O)sc3ccccc32)cc1 | i | i | i | i | 0.722 | -6.5 | i | i | 30.5%*
CN(C)/C=N/c1cc(=O)[nH]c(=O)n1C | i | i | i | i | 0.573 | 2.3 | x | x | x
CCC1Nc2ncnc(N3CCCCC3)c2N(Cc2ccc(Br)cc2)C1=O (stereo not drawn) | i | i | i | -10.5* | x | -15.7 | 57.5%* | i | 30.5%*
CN1c2ccccc2C2(C)CCCC3=Cc4cccc([N+](=O)[O-])c4OC312 (stereo not drawn) | i | i | i | -10.4* | -0.0434 | -19.8 | 57.0%* | i | 35.0%*
Cc1ccc(C(=O)COC(=O)C2C3C=CC(C3)C2C(=O)OCC(=O)c2ccc(C)c(C)c2)cc1C (stereo not drawn) | i | i | i | i | 0.338 | -9.7 | i | i | i
Cn1nc(-c2ccccc2)c(CN2CCN(c3ncccn3)CC2)c1Cl | i | i | i | i | -2.29 | -4.5 | i | i | i
O=C(O)CN1C(=O)/C(=C\c2cn(-c3ccccc3)nc2-c2ccccc2)SC1=S | i | i | i | i | x | -12.6 | i | i | i
Cn1nc2c3ccccc3n(Cc3ccc(F)cc3)c2nc1=S | i | i | i | i | -0.818 | -2.2 | x | x | x
O=C(c1ccccc1)c1nc2ccccc2n(CCCn2c(=O)c(C(=O)c3ccccc3)nc3ccccc32)c1=O | i | i | i | i | 1.09 | -3.0 | i | i | i
O=C(CCl)Nc1sccc1C(=O)c1ccccc1 | i | i | i | i | x | -8.6 | x | x | x
COc1cc(C2Nc3ccccc3C(=O)N2c2ccccc2)ccc1O (stereo not drawn) | i | i | i | i | x | -2.6 | x | x | x
Cc1nc(SCC(=O)NCc2ccco2)c2c(C)c(C)sc2n1 | i | i | i | i | -0.708 | -12.6 | x | x | x
Cc1ccc(CN2CCCN(Cc3c(C)cc(C)cc3C)S2(=O)=O)cc1 | i | i | i | i | x | -3.6 | i | i | i
COC(=O)C(C)NC(=O)C12CC3CC(C1)CC(c1ccc(C)cc1)(C3)C2 (stereo not drawn) | i | i | i | i | x | -3.8 | i | i | i
Cc1cccc(Cl)c1NC(=S)NCCc1ccccn1 | i | i | i | -8.23* | 0.0596 | -4.9 | 44.5%* | i | 27.5%*
Cc1cc(C)nc(N=Nc2c(O)n(Cc3ccc(Cl)cc3)c3ccccc23)n1 | i | i | i | -18.2* | 1.95 | -3.9 | 72.0%* | i | 26.5%*
